Screens from PubChem BioAssay.
CHO-K1 Ca antag – M1 antagonist counterscreen hit in parental CHO-K1 cells. actives 0.6% (n = 360,000). ATP-induced calcium, Fluo-8 fluorescence. inhibition, % at 3 µM. AID 602250;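 active = inhibition above a per-plate cutoff, the plate's mean sample inhibition plus 3 SD, cut at about 24% in these data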
OX1R antag-1 – antagonists of human orexin 1 receptor (OX1R); Orexin/Hypocretin receptor type 1 (Homo sapiens), O43613; OX1R-expressing cells, FRET antagonist read-out; inhibition, % at 6.6 µM; actives 1.8% (n = 330,000); in the data active = inhibition mostly above about 38%, no sharp cut-off; inactive = mostly below about 40%
Target sequence (O43613 whole entry, looked up): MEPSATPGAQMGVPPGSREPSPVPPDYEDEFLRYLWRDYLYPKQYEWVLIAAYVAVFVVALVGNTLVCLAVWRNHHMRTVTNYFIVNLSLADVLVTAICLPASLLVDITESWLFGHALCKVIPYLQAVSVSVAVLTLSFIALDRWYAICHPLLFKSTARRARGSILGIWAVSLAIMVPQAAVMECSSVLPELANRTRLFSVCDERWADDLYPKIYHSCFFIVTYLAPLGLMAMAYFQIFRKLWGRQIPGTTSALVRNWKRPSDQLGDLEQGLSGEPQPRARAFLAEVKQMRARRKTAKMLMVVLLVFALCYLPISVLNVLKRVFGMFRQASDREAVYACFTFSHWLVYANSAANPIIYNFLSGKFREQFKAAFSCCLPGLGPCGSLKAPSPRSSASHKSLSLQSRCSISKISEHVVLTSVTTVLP
OX1R antag-2 – OX1R (HCRTR1) antagonists, primary screen, fluorescence, CHO/OX1R cells, Fluo-8 calcium, orexin A | Orexin/Hypocretin receptor type 1 (Homo sapiens), O43613 | Fluo-8 calcium fluorescence | inhibition, % at 5 µM | actives 0.43% (n = 330,000);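 active = inhibition above its plate's threshold, mean inhibition of all tested compounds on the plate plus 3 SD, cut at about 37% in these data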
M1 PAM parental – nonselective calcium activators in parental CHO-K1 cells, primary screen, counter-screen for M1 PAM project, cell-based, Fluo-8 calcium fluorescence, full deck, 1536-well; ATP EC20; 0% at ATP EC20, 100% at ATP max; activation, % at 3 µM; actives 0.02% (n = 360,000);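 active = activation above the run cutoff, the mean activation of all test compounds plus 3 SD, cut at about 40% in these data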;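 also: peak over basal fluorescence ratio in a 140 s read after ATP addition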
M1 ag parental – counter-screen for M1 agonists: effect in parental CHO-K1 cells. actives 0.48% (n = 360,000). activation, % at 3 µM. Fluo-8 calcium fluorescence; scaled to maximal ATP response, vehicle zero. AID 602248, 2012; in the data active = activation above about 15%;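 also: untransfected CHO-K1 host cells lacking M1 receptor as counterscreen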
CHO parental Ca – ATP-evoked calcium signal inhibitors, parental CHO, primary screen, counter-screen for OX1R antagonist project, cell-based, fluorescence, Fluo-8 calcium dye; parental CHO-K1, ATP-induced calcium, Fluo-8 fluorescence; inhibition, % at 5.6 µM; actives 0.63% (n = 330,000);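 active = inhibition above that plate's mean sample inhibition plus 3 SD, cut at about 26% in these data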
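Test system: untransfected parental CHO cell line. Compound: one dose, 5.6 µM nominal. Detection: intracellular calcium via Fluo-8 no-wash fluorescent dye. Measure: % inhibition. Benchmarks: ATP-challenged DMSO wells low, unchallenged DMSO wells high.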
Numbers stand for hits; 0 = inactive; - = no result given. Only some compounds are listed: those with a hit (about 2.9% of all), similar ones and a draw of the others.

SMILES	CHO-K1 Ca antag	OX1R antag-1	OX1R antag-2	M1 PAM parental	M1 ag parental	CHO parental Ca
Cc1cc(NC(=O)c2ccccc2NS(=O)(=O)c2c(C)c(C)cc(C)c2C)no1	0	0	0	0	0	0
Cc1ccc(CNC(=O)c2cc3c(=O)n4ccccc4nc3n(CC3CCCO3)c2=N)cc1 (stereo not drawn)	0	66.5	0	0	0	0
COc1cccc(Nc2nc(C(N)Cc3ccc(F)cc3)cs2)n1 (stereo not drawn)	0	-	-	0	15	-
Cc1nnc(NC(=O)c2ccc3ccccc3n2)s1	0	0	0	0	20	0
O=C(COC(=O)c1ccccc1NCCO)NCc1cccs1	0	0	0	0	0	0
Cc1ccc(C)c(N/C(N)=N/c2nc(C)cc(C)n2)c1	35.1	0	70.0	0	26.9	0
CC1CCCN(S(=O)(=O)c2ccc(C(=O)Nc3nnc(C4CC4)o3)cc2)C1 (stereo not drawn)	25	0	0	0	0	0
O=C1NC(=Nc2ccccc2Cl)S/C1=C\c1cccc([N+](=O)[O-])c1O	0	0	0	0	0	0
O=C(N/N=C/c1cc([N+](=O)[O-])ccc1O)c1cccc2cc[nH]c12	0	0	49	0	0	57
COCc1ccc(C(=O)N2CCCC(CCC(=O)NCc3ccccc3F)C2)o1 (stereo not drawn)	0	0	0	0	0	0
CCN(Cc1nc2cc(Cl)ccc2c(=O)[nH]1)C(=O)c1cc(C2CC2)nn1-c1ccccc1	0	-	-	0	0	-
O=c1cc(CN2CCCC2)c2c(ccc3ccccc32)o1	0	-	-	0	0	-
O=C(CCCN1C(=O)/C(=C/c2ccc(F)cc2)SC1=S)NC1CCS(=O)(=O)C1 (stereo not drawn)	0	0	0	0	0	82
CCN(CC)c1ccc(/C=N/NC(=O)c2ccco2)cc1	0	0	0	0	0	0
COc1cc(OC)c2cc(C(=O)N/N=C/c3ccccc3O)[nH]c2c1	0	62	0	0	0	0
O=C(CCCN1C(=O)/C(=C/c2ccco2)SC1=S)Nc1cccc(C(=O)O)c1	0	61	0	0	0	0
C=C(C)c1cc2c(ccc3ccc(=O)oc32)o1	0	75	0	0	0	0
CCSc1nnc2ccc(-c3ccc(OC)c(OC)c3)nn12	0	39	0	0	0	0
CCOC(=O)C1=C(COC(=O)c2sccc2C)NC(=O)NC1C (stereo not drawn)	0	0	0	0	0	0
CCCCN(C=O)c1c(CC)nc2c(OCC(=O)N3CCOCC3)cccn12	0	-	-	0	0	-
O=C(Nc1ccc([N+](=O)[O-])cc1)c1ccc(Cn2cc([N+](=O)[O-])cn2)cc1	0	0	0	0	0	0
CC1ON=C(c2ccc(F)cc2)NC1=O (stereo not drawn)	0	-	-	0	0	-
COc1ccc(C(=O)Nc2ccccc2C(=O)Nc2ccncc2)cc1	0	0	0	0	0	0
CC(=O)N(C)C1=C(N2CCOCC2)C(=O)c2ccccc2C1=O	0	73	0	0	0	0
COc1ccc(CN(CCC(C)C)S(=O)(=O)c2ccccc2Br)c(OC)c1	0	37.8	0	0	0	0
SMILES	CHO-K1 Ca antag	OX1R antag-1	OX1R antag-2	M1 PAM parental	M1 ag parental	CHO parental Ca
Cc1sc2ncnc(NCCCN3CCCC3=O)c2c1C	0	0	0	0	18	0
O=C(Nc1ccc(S(=O)(=O)N2CCOCC2)cc1)c1ccc(CN2CCc3ccccc3C2)cc1	-	0	69	-	-	51
CN(c1ccccc1)S(=O)(=O)c1ccc(C(=O)N2CCCC2)cc1	0	0	0	0	0	0
Cc1cc2ncn(CCC(=O)NC3CCCC3)c2cc1C	0	0	0	0	19	0
CN(C(=O)COC(=O)C1CCN(S(=O)(=O)c2ccc3c(c2)OCCO3)CC1)C1CCCCC1	26	0	0	0	0	0
COC(=O)c1cc(S(=O)(=O)N2CCN(c3ccc(F)cc3)CC2)cn1C	0	0	0	0	20	0
